Assay results taken from the EternaBench riboswitch data.

System: MS2 coat protein
Assay: apparent Kd, MS2 coat protein; higher = weaker binding; RNA-MaP array; FMN 200 µM where present
In short: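 In 100 mM Tris-HCl pH 7.5, 80 mM KCl, 4 mM MgCl2, BSA, DTT, yeast tRNA and Tween-20, SNAP-549-labelled MS2 coat protein was titrated from 0.7 or 1.5 nM, doubling to 3 µM, over designs transcribed by stalled E. coli RNA polymerase on Illumina sequencing-chip clusters. This was done first without ligand, then with ligand held constant. After green signal was normalised to red-channel RNA signal and control-cluster median Fmax, the apparent Kd was taken as the median of filtered per-cluster binding-curve fits.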

[1] = designed as: OFF switch for flavin mononucleotide, no ligand
[2] = ligand present: flavin mononucleotide, designed as: OFF switch for flavin mononucleotide
[3] = designed as: ON switch for flavin mononucleotide, no ligand
[4] = ligand present: flavin mononucleotide, designed as: ON switch for flavin mononucleotide

Sequence	apparent Kd [1]	apparent Kd [2]	apparent Kd [3]	apparent Kd [4]
UUUUGACAUGAGGAUCACCCAUGUCAGGAUAUAGUAGGACAAAUAAAUAAAAGUUCUACUAGAAGGGAUAUGGA	23.2 nM	37.5 nM		
CGCUGUCAUGCAGGAUAUGCAUUGGAUUGCAAUGCAGAAGGGCGAUUACAUGAGGAUCACCCAUGUGUAGACAGUGAAGAAGAG			160 nM	12.6 nM
AGCUAGUCAGGAUAUACGUGCAUGUCAAAAGACGUGAAGGGACAUGAGGAUCACCCAUGUAGAAGGGACUAGCA	54.5 nM	231 nM		
AAGCAGUGUAAAUAAACUCAAAUACAUGAGGAUCACCCAUGUAAGGAUAUGCAGUGGAAUACACUGCAGAAGGUACAUCACUGC	15.1 nM	22.6 nM		
UUCAUGUUAGGAUAUUCCGCCACAGAGAAAGUCUGUGGAAUGAAGAAGGGACAUGAGGAUCACCCAUGUUCCAA	15.1 nM	15.9 nM		
CGAUAGGACAGAGGAUAUACACAUGAGGAUCACCCAUGUGAUUACAACUCUUAAGAUUCAAACAUGUAGAAGGCUGUCCUAUCG	11.9 nM	30.4 nM		
GUUGUGUCAGGAUAUACGUUUGUUUUUUUUUUUGUUGUUUAGUAGAAGGGACAUGAGGAUCACCCAUGUUUGUU	25.7 nM	28.2 nM		
GUUUCACAUGAGGAUCACCCAUGUGAGGAUAUGGUUUCGCUGGCCGUAGCCAGUGGAACCAGAAGGCGCAUGAU	36.5 nM	41.3 nM		
UGUAAUUAGUAAGGAUAUACUAGUGAUUAGCUUGUAGAAGGUACAGUCUUAUGUAUAACAAAUUAACAUGAGGAUCACCCAUGU			10.2 nM	8.74 nM
UCGGCGCGAGGAUAUGCGGCUGGUGCUUCGGGCCCUCGCGUACAUGAGGAUCACCCAUGUAGAAGGCGCGCCGC	32.2 nM	38.6 nM		
UUCGCUAAGGUGUAGCGAGACACGCAAGAAGGGUGAUGCACAUGAGGAUCACCCAUGUAAGCCUUACAGGAUAUUGCUUGCCGA			899 nM	211 nM
CGUUUGUGGCAACUAUCCUCACAUGAGGAUCACCCAUGUAGGGAGGAUAUGCAUUUAAAGAAGUGGCAGAAGGCCCUACACGAA	101 nM	89.5 nM		
UUAGAAUUUGCAGGAUAUUGUAUUUUAUUACAUCAAGAAGGGCAUUACAUGAGGAUCACCCAUGUUAACAUGGUUAUAAAUUUU	94.8 nM	29.5 nM		
GGAUAGGACAGAGGAUAUACGUGCUAGAGAUACUAGCAAAAUUUCCUCACAUGAGGAUCACCCAUGUAGAAGGCUGUCCCAUCG	15.3 nM	327 nM		
GGACGUCAGAUUAACAUGAGGAUCACCCAUGUCUUUUGACAUGAGGAUAUGGUUGGUAAUUCCAACCAGAAGGCAUGGACGUCC			1100 nM	125 nM
GGAAUAUUUACAGGAUAUGUUUUGUUAAGUCGAGCAGAAGGGUAGAUGUCUUACACGGUUUGUUACAUGAGGAUCACCCAUGUU			114 nM	35.1 nM
CCCUCACAUGAGGAUCACCCAUGUCAGGAUAUCUCACAUCGGCCUUAGGCCAAUGUCAAGAGAAGGGACGUAUC	22.3 nM	33.9 nM		
CUUCAAGAUGUGAGGAUAUCGCCGAUGAGGAUAGUUGAGAAGGUACAUGAGGAUCACCCAUGUAGGCUGGGUUU	31.9 nM	42.1 nM		
UGACCAGUCCAGAAGGUGACGUCUGCAACUAGUCAAGGAUAUGGGUUGGUUCACGGUCGGCUACAUGAGGAUCACCCAUGUACC			8.26 nM	5.87 nM
AGAAACUACGAGAAGGACAUGUGGUCCUUCGAAAACAUGAGGAUCACCCAUGUAGGAUAUCGUAGUUUCAGGAUCGUGAGAUCA	18.2 nM	4.37 nM		
ACCGUGCAAGGAUAUCGUUACCUCGACAUGAGGAUCACCCAUGUGGCCAUAUAGCGAUUGCGAGAAGGUGCGGGUA	127 nM	112 nM		

Sequence	apparent Kd [1]	apparent Kd [2]	apparent Kd [3]	apparent Kd [4]
UAGCAUUGCCUUUGGUAGUGCCUUACAUGAGGAUCACCCAUGUAGGAUAUGGUAGGCUUUGCUUACCAGAAGGACAUGGUAAUU	52.9 nM	259 nM		
CCAUCGAGUGUGAGGAUAUGCUGUUCGAAAGAGCAGCAGAAGGCACAUGAGGAUCACCCAUGUGGAUACGGUGG	29.1 nM	212 nM		
GUAGCAUUAAUAGGAUAUUCAUACCGGAAACGGACAUGAGGAUCACCCAUGUGGCGAAAGCCUUGGGAGAAGGUAAUAUGCUAC			821 nM	240 nM
GUUUGUUAUUAGAAGGUGCCGGCGAGAGCCGCAACAUGAGGAUCACCCAUGUGUCGGUGACGACGCAAGGAUAUGGUGGUGGAU			308 nM	140 nM
UACAGACAUGAGGAUCACCCAUGUAAGGAUAUCGGUACCGAUGGUAUAAUCUACUCGGCGAGAAGGUACAGUGU	23.1 nM	26.7 nM		
AAAAAAAAUGUGUAGGAUAUCAGUAAAAAUACAUGAGGAUCACCCAUGUUCAAAAAAAAAAAAACUGAGAAGGACACGGAUGGUCC			120 nM	55.9 nM
UUUAUGUCAGGAUAUGAGGAGUAGAACAAUAGUACUACUCCUCAGAAGGGACAUGAGGAUCACCCAUGUUCCUC	20.7 nM	91.9 nM		
UUUCAUUACCCGAAGGAUAUCGCUCUUCCGACAUGAGGAUCACCCAUGUACUAGCCCUCCCUGCUCGAGAAGGUCGCGCGUGAAC			103 nM	67.4 nM
UCCACUACUGAGAAGGGAUACAUAUAAUUCUAGUCAGGAUAUCGAUACAGUGCAGCAUGAGGACAUGAGGAUCACCCAUGUAUU			18.9 nM	16 nM
UCCGCUAUCUAGAAGGAUAUGCGUAUAUAAACAUGAGGAUCACCCAUGUACCGGCGAAAACCGGUGCAGAAGGUUUAGCUAGUGA			431 nM	65.7 nM
CGUGCGUAUGUGAGGAUAUGCUGGUCCUUGGCUCGGCAGAAGGCACAUGAGGAUCACCCAUGUGGUGUCGUACA	78.2 nM	156 nM		
UAUCUAUUUAUGGGAUUAGAAUAUGAGGAUAUCAUUUAUUUAUACAUGAGGAUCACCCAUGUUACUGAGAAGGCAUAUUUAAUA			13.4 nM	7.47 nM
AUCAUCUUAUCAGGAUAUGCGUGUCGACGAAAGUAGACAAUCUUGAUAACAUGAGGAUCACCCAUGUAGAAGGGAUGAGAUGAU	46.6 nM	40.2 nM		
UAUGUGUCAGGAUAUUGUUAGUUUAGUUGUUUGUAUUAGUUCGAGAAGGGACAUGAGGAUCACCCAUGUUGUUU	30.9 nM	28.6 nM		
UGAUCGAGAGAUCUUAGAUUCUGGUAGGAUAUACAUUAUGUAUGAUAUACAUGAGGAUCACCCAUGUAGAAGGACUAGAGUCUA	6.2 nM	9.39 nM		
AUUGUUUAUGUAGGAUAUGCCUGGCGUGCCUUUGCAGAAGGACAUGAGGAUCACCCAUGUAUUGCGGUCUGCGUUCAGAUCGCA	33.2 nM	44.3 nM		
CAUAACGGCUGAGGAUAUUGAAUGUGCGUGGACAUGAGGAUCACCCAUGUUCAAGAAGGCAGCAAUUUACUUGGAUCUAUCCGC	66.2 nM	217 nM		
ACAUGAGGAUCUCCCAUGUAAAAUUAGGAUAUAUAACUGCACAUGAGGAUCACCCAUGUUUUACCGUAGAAGGGAUAAAUAAUU			1010 nM	567 nM
GGACAUGUACAGAAGGGCAAUUUAUUUAUUGAUUAUUUAGUUCUGUAUUGCAGGAUAUGUAAAACAUGAGGAUCACCCAUGUCC			73.5 nM	56.4 nM
ACCAUUUACUAAUCCUCUAUACAUGAGGAUCACCCAUGUUAUGAGGAUAUCAUCGUUCGCCGCGUUGAGAAGGCAUAGCAUUCG	16.3 nM	25.9 nM		
CCAUGCGGAAUAGGAUAUUCAUUCAUGAGGAUAGAAGAAGGGUUACAUGAGGAUCACCCAUGUAUACACAUGAGGAUCCCUUAC	162 nM	180 nM		
